Data: ChEMBL document CHEMBL4680175, “Sulfonamide-based ring-fused analogues for CAN508 as novel carbonic anhydrase inhibitors endowed with antitumor activity: Design, synthesis, and in vitro biological evaluation” (Eur J Med Chem, 2020)
Activity calls are given as the source filed them. No cut-off for these calls is given here.

Legend:
Type in all cases: functional
MCF7 [1] = experiment: Induction of cell cycle arrest in human MCF7 cells assessed as decrease in S phase population at IC50 concentration incubated for 24 hrs by PI/RNase staining based flow cytometric analysis
Summary of the method: (§1)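 Cells were washed in ice-cold PBS, fixed in ice-cold 70% ethanol, treated with 100 µg/mL RNase and stained with 40 µg/mL PI. DNA content was read by flow cytometry, with sub-G1 compared against control.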

MCF7 [2] = experiment: Induction of apoptosis in human MCF7 cells assessed as fold increase in apoptotic cells by Annexin V-FITC/propidium iodide staining based flow cytometric analysis relative to control
MCF7 [3] = experiment: Induction of cell cycle arrest in human MCF7 cells assessed as fold increase in apoptotic cells at sub-G1 phase at IC50 concentration incubated for 24 hrs by PI/RNase staining based flow cytometric analysis relative to control; summary of the method: as §1
MDA-MB-468 [4] = experiment: Potency index, ratio of staurosporine IC50 to compound IC50 for antiproliferative activity against human MDA-MB-468 cells measured after 48 hrs under CoCl2-induced hypoxic condition by MTT assay
MDA-MB-468 [5] = experiment: Potency index, ratio of staurosporine IC50 to compound IC50 for antiproliferative activity against human MDA-MB-468 cells measured after 48 hrs under normoxic condition by MTT assay

| Structure (SMILES) | Activity (MCF7 [1]) | fold change (FC) (MCF7 [2]) | fold change (FC) (MCF7 [3]) | Ratio IC50 (MDA-MB-468 [4]) | Ratio IC50 (MDA-MB-468 [5]) |
| --- | --- | --- | --- | --- | --- |
| N#Cc1c(-c2ccc(F)cc2)nc2c(/N=N/c3ccc(S(N)(=O)=O)cc3)c(N)nn2c1N | Active | 23 | 11 |  |  |
| N#Cc1c(-c2ccc(Cl)cc2)nc2c(/N=N/c3ccc(S(N)(=O)=O)cc3)c(N)nn2c1N | Active | 18 | 8 |  |  |
| Cc1ccc(-c2nc3c(/N=N/c4ccc(S(N)(=O)=O)cc4)c(N)nn3c(N)c2C#N)cc1 |  |  |  | 2.1 | 3.1 |
